Measured values collected from several papers.
Cell line: HCT-116
Read-out: cell growth or viability

SMILES | assay | conditions | measurement | value
COc1nc(NCc2cn(-c3ccc(NC(=O)c4ccccc4)cc3)nn2)nc(OC)n1 | MTT | 72 h | IC50 | 0.0608 µM
COc1cc2ncnc(N(C)c3ccc4c(c3)/C(=C/c3ccccc3)C(=O)N4C)c2cc1OC (mixture of isomers) | MTT |  | IC50 | 6.91 µM
COc1ccc(-c2cc(-c3cc(OC)ccc3OC)c3c(=O)n(C)c(=O)n(C)c3n2)cc1 | MTT | 48 h | IC50 | 11.1 µM
O=C(O)c1ccccc1Nc1cccc(C(F)(F)F)c1 | CCK-8 | 72 h | GI50 | > 40 µM
CC(=NNC(=O)COc1ccc2c(C)c(Cc3ccccc3)c(=O)oc2c1C)c1ccc(Br)cc1 | MTT | 100 µg/mL | viability | 33.6%
COc1nc(NCc2cn(-c3ccc(C(=O)Nc4ccc(C(F)(F)F)cc4)cc3)nn2)nc(OC)n1 | MTT | 72 h | IC50 | 0.00141 µM
COc1ccc(-c2cc(-c3c(OC)cccc3OC)c3c(=O)n(C)c(=O)n(C)c3n2)cc1 | MTT | 48 h | IC50 | 5.44 µM
COc1nc(NCc2cn(-c3ccc(C(=O)Nc4ccc(F)cc4)cc3)nn2)nc(OC)n1 | MTT | 72 h | IC50 | 0.0341 µM
Cc1nc(N(C)c2ccc3c(c2)/C(=C/c2ccccc2Cl)C(=O)N3C)c2ccccc2n1 | MTT |  | IC50 | 4.11 µM
Cc1ccc(-c2cc(-c3ccc(N(C)C)cc3)c3c(=O)n(C)c(=O)n(C)c3n2)cc1 | MTT | 48 h | IC50 | 12 µM
C=CC(=O)c1cccnc1Nc1cccc(C(F)(F)F)c1 | CCK-8 | 72 h | GI50 | 34.9 µM
Cc1ccc(-c2cc(-c3ccc(Cl)c(F)c3)c3c(=O)[nH]c(=O)[nH]c3n2)cc1 | MTT | 48 h | IC50 | 11.2 µM
Cc1nc(Nc2ccc3c(c2)/C(=C/c2ccccc2C)C(=O)N3C)c2ccccc2n1 | MTT |  | IC50 | 20.6 µM
COc1nc(NCc2cn(-c3ccc(NC(=O)c4ccc(F)cc4)cc3)nn2)nc(OC)n1 | MTT | 72 h | IC50 | 0.0122 µM
Cc1nc(Nc2ccc3c(c2)C(C)(C)C(=O)N3C)c2ccccc2n1 | MTT |  | IC50 | > 50 µM
COc1ccc(-c2cc(-c3ccc(C)cc3)nc3[nH]c(=O)[nH]c(=O)c23)cc1OC | MTT | 48 h | IC50 | 19 µM
COc1ccc(C(=O)Nc2ccc(-n3cc(CNc4nc(OC)nc(OC)n4)nn3)cc2)cc1 | MTT | 72 h | IC50 | 0.0595 µM
COc1cc2ncnc(N(C)c3ccc4c(c3)/C(=C/c3cccc(Cl)c3)C(=O)N4C)c2cc1OC | MTT |  | IC50 | 7.52 µM
COc1ccc(-c2cc(-c3ccccc3Cl)c3c(=O)[nH]c(=O)[nH]c3n2)cc1 | MTT | 48 h | IC50 | 13.4 µM
Cc1nc(Nc2ccc3c(c2)C(C)(C)C(=O)N3)c2ccccc2n1 | MTT |  | IC50 | > 50 µM
COc1nc(NCc2cn(-c3ccc(C(=O)Nc4ccc([N+](=O)[O-])cc4)cc3)nn2)nc(OC)n1 | MTT | 72 h | IC50 | 0.059 µM
COc1cc2ncnc(Nc3ccc4c(c3)/C(=C/c3ccccc3)C(=O)N4C)c2cc1OC | MTT |  | IC50 | 6.67 µM
COc1ccc(-c2cc(-c3ccc(Cl)cc3)c3c(=O)n(C)c(=O)n(C)c3n2)cc1 | MTT | 48 h | IC50 | 7.54 µM
C=CC(=O)NC1CCN(c2ncc3ncnc(Nc4ccc(Oc5ccc6c(c5)ncn6C)c(C)c4)c3n2)CC1 |  |  | EC50 | 2.6 µM
COc1ccc(NC(=O)c2ccc(-n3cc(CNc4nc(OC)nc(OC)n4)nn3)cc2)cc1 | MTT | 72 h | IC50 | 0.0123 µM
Cc1ccc(-c2cc(-c3c(Cl)cccc3Cl)c3c(=O)[nH]c(=O)[nH]c3n2)cc1 | MTT | 48 h | IC50 | 28 µM
